Results on two compounds are retold here after ChEMBL document CHEMBL4364301 (Eur J Med Chem, 2019).

pIC50: −log10 of the molar value.

Holding throughout (assay type): functional
The test system of assay [1] is MCF7. As to the kind of experiment: Antiproliferative activity against human MCF7 cells assessed as T/C value at 1 x 10^-2 uM incubated for 96 hrs by propidium iodide based 2D monolayer assay.
Assay [2] has as its system DU-145. The assay is described as follows: Antiproliferative activity against human DU145 cells assessed as T/C value at 1 x 10^-1 uM incubated for 96 hrs by propidium iodide based 2D monolayer assay. The essentials: (§1)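 After 24 h recovery, compound in medium or medium alone (control wells) was added at 10 half-log concentrations from 0.0032 to 100 µM, in triplicate, with at most 0.3% DMSO. After 96 h, wells were PBS-washed, stained with 7 µg/ml PI and 0.1% Triton X-100, and fluorescence read at 530/620 nm. IC50 came from a 4-parameter fit, geometric mean.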

Assay [3] concerns VCaP. The assay is described as follows: Antiproliferative activity against human VCaP cells assessed as T/C value at 3.2 uM incubated for 96 hrs by propidium iodide based 2D monolayer assay. Summed up:
(§2)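 Cells were kept in RPMI 1640 with 25 mM HEPES, 10% FCS and gentamicin at 37 °C under 5% CO2, and plated at 4,000-20,000 cells/well. After 24 h recovery, compound in medium or medium alone (control wells) was added at 10 half-log concentrations from 0.0032 to 100 µM, in triplicate, with at most 0.3% DMSO. After 96 h, wells were PBS-washed, stained with 7 µg/ml PI and 0.1% Triton X-100, and fluorescence read at 530/620 nm. IC50 came from a 4-parameter fit, geometric mean.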

For assay [4], the system named is LNCaP. The assay is described as follows: Antiproliferative activity against human LNCAP cells assessed as T/C value at 1 x 10^1 uM incubated for 96 hrs by propidium iodide based 2D monolayer assay. Summed up:
as §2

Assay [5] relates to LNCaP. The assay is described as follows: Antiproliferative activity against human LNCAP cells assessed as T/C value at 1 x 10^-2 uM incubated for 96 hrs by propidium iodide based 2D monolayer assay. Summed up:
as §2

The test system of assay [6] is MCF7. The assay is described as follows: Antiproliferative activity against human MCF7 cells assessed as T/C value at 3.2 x 10^-1 uM incubated for 96 hrs by propidium iodide based 2D monolayer assay.
Assay [7] relates to MCF7. The assay is described as follows: Antiproliferative activity against human MCF7 cells assessed as T/C value at 3.2 x 10^-3 uM incubated for 96 hrs by propidium iodide based 2D monolayer assay.
Assay [8] has as its system MCF7. As to the kind of experiment: Antiproliferative activity against human MCF7 cells assessed as T/C value at 3.2 x 10^-2 uM incubated for 96 hrs by propidium iodide based 2D monolayer assay.
The test system of assay [9] is MCF7. As to the kind of experiment: Antiproliferative activity against human MCF7 cells assessed as reduction in cell growth incubated for 96 hrs by propidium iodide based 2D monolayer assay. Conditions: MCF7, 96 h.
In assay [10] the test system is VCaP. The assay is described as follows: Antiproliferative activity against human VCaP cells assessed as T/C value at 1 x 10^-2 uM incubated for 96 hrs by propidium iodide based 2D monolayer assay. Summed up: as §2
For assay [11], the system named is MCF7. The assay is described as follows: Antiproliferative activity against human MCF7 cells assessed as T/C value at 1 x 10^1 uM incubated for 96 hrs by propidium iodide based 2D monolayer assay.
Assay [12] deals with CWR22R. The assay is described as follows: Antiproliferative activity against human 22Rv1 cells assessed as T/C value at 3.2 x 10^1 uM incubated for 96 hrs by propidium iodide based 2D monolayer assay. The essentials:
as §2

Assay [13] concerns MCF7. As to the kind of experiment: Antiproliferative activity against human MCF7 cells assessed as T/C value at 1 x 10^2 uM incubated for 96 hrs by propidium iodide based 2D monolayer assay.
Assay [14] relates to DU-145. The assay is described as follows: Antiproliferative activity against human DU145 cells assessed as T/C value at 1 x 10^2 uM incubated for 96 hrs by propidium iodide based 2D monolayer assay. Summed up:
as §2

In assay [15] the test system is LNCaP. As to the kind of experiment: Antiproliferative activity against human LNCAP cells assessed as T/C value at 1 x 10^2 uM incubated for 96 hrs by propidium iodide based 2D monolayer assay. Summed up: as §2
Assay [16] concerns VCaP. The assay is described as follows: Antiproliferative activity against human VCaP cells assessed as T/C value at 1 uM incubated for 96 hrs by propidium iodide based 2D monolayer assay. The essentials: as §2
The test system of assay [17] is MCF7. The assay is described as follows: Antiproliferative activity against human MCF7 cells assessed as T/C value at 1 x 10^-1 uM incubated for 96 hrs by propidium iodide based 2D monolayer assay.
Assay [18] relates to MCF7. As to the kind of experiment: Antiproliferative activity against human MCF7 cells assessed as T/C value at 3.2 x 10^1 uM incubated for 96 hrs by propidium iodide based 2D monolayer assay.
Assay [19] deals with LNCaP. The assay is described as follows: Antiproliferative activity against human LNCAP cells assessed as T/C value at 1 uM incubated for 96 hrs by propidium iodide based 2D monolayer assay. Summed up: as §2
In assay [20] the test system is DU-145. The assay is described as follows: Antiproliferative activity against human DU145 cells assessed as T/C value at 3.2 x 10^-1 uM incubated for 96 hrs by propidium iodide based 2D monolayer assay. The essentials:
as §1

Assay [21] has as its system DU-145. The assay is described as follows: Antiproliferative activity against human DU145 cells assessed as T/C value at 1 x 10^1 uM incubated for 96 hrs by propidium iodide based 2D monolayer assay. Summed up:
as §1

The subject of assay [22] is DU-145. As to the kind of experiment: Antiproliferative activity against human DU145 cells assessed as T/C value at 3.2 x 10^1 uM incubated for 96 hrs by propidium iodide based 2D monolayer assay. The essentials:
as §2

Assay [23] deals with MCF7. The assay is described as follows: Antiproliferative activity against human MCF7 cells assessed as T/C value at 3.2 uM incubated for 96 hrs by propidium iodide based 2D monolayer assay.

Consider `CC(O)(CSc1cc(C(F)(F)F)cc(C(F)(F)F)c1)C(=O)Nc1cccc(C(F)(F)C(F)(F)F)c1` (racemic), for which the T/C in [1] is 115%; in [2], 135%; in assay [3] it was 102%; in assay [4] it was 8%; in assay [5], 93%; in [6] it was 121%. Also, the T/C is given as 86% in assay [7]; 118% in [8]; 107% in assay [10]; 36% in assay [11]; 7% in assay [12]; 5% in assay [13]. Further, the T/C was found to be 2% in assay [14]; 7% in assay [15]; 93% in assay [16]; 111% in assay [17]; 10% in assay [18]; 107% in assay [19]. Besides, the T/C in [20] amounted to 135%; in [21] it was 22%; in [22] it was 8%; in assay [23], 109%. For the same compound, the pIC50 in assay [9] is 5.07. Moreover, the IC70 in assay [9] came to 10.8 µM.

With `CC(O)(COc1ccc(C(F)(F)C(F)(F)F)cc1)C(=O)Nc1cc(C(F)(F)F)cc(C(F)(F)F)c1` (racemic), the T/C in [1] came to 100%; in assay [2] it was 113%; in assay [3], 45%; in assay [4], 9%; in assay [5] it was 94%; in assay [6] it was 118%. The T/C in assay [7] is listed as 103%; in [8] it was 112%; in assay [10] it was 91%; in [11], 26%; in [12], 5%; in [13] it was 3%. Besides, the T/C in assay [14] is -1%; in [15], 1%; in assay [16], 94%; in assay [17], 116%; in assay [18], 3%; in [19] it was 93%. Besides, the T/C came out at 123% in [20], 13% in [21], 3% in [22] and 57% in assay [23]. For the same compound, the pIC50 in [9] is 5.40. Moreover, in assay [9], the IC70 amounted to 6.15 µM.

By pIC50 is commonly meant the negative decadic logarithm of the IC50, by convention in mol/L. As usually defined, the IC70 is the concentration needed for an effect of 70%.
